Columns and labels:
[1] = molecular target: T1, Adrenergic receptor alpha-1 (Rattus norvegicus, UniProt P15823+P23944+P43140); experiment: Binding affinity against alpha-1 adrenergic receptor; type: protein assay
T1 sequence (P15823 whole entry): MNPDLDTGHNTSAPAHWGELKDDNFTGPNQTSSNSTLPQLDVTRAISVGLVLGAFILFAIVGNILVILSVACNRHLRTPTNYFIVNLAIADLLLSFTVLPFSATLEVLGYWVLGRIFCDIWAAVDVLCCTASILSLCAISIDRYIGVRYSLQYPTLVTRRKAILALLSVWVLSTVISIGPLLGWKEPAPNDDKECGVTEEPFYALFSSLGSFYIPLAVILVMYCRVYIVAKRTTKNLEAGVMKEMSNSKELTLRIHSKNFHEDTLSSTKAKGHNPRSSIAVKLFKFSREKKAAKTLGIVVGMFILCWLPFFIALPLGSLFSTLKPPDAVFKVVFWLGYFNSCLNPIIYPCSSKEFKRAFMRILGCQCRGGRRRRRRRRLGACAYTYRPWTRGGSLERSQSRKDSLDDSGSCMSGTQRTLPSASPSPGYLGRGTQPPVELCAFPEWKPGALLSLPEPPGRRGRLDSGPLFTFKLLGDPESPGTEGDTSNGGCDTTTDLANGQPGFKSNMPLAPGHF
T1 sequence (P23944 whole entry): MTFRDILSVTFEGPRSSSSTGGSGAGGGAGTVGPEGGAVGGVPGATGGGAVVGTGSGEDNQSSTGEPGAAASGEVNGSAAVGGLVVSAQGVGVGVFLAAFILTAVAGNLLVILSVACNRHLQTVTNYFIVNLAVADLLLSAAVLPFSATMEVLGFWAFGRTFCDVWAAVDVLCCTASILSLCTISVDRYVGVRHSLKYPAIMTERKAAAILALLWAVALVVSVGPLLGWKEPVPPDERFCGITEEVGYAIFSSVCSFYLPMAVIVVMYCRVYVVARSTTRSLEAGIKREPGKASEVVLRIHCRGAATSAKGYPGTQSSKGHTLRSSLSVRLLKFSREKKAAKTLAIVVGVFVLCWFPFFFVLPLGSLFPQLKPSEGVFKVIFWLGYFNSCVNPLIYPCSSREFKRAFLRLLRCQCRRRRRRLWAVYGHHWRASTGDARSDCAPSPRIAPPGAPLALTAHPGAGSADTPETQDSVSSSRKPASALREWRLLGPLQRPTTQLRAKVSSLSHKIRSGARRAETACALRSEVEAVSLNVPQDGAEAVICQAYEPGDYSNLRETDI
T1 sequence (P43140 whole entry): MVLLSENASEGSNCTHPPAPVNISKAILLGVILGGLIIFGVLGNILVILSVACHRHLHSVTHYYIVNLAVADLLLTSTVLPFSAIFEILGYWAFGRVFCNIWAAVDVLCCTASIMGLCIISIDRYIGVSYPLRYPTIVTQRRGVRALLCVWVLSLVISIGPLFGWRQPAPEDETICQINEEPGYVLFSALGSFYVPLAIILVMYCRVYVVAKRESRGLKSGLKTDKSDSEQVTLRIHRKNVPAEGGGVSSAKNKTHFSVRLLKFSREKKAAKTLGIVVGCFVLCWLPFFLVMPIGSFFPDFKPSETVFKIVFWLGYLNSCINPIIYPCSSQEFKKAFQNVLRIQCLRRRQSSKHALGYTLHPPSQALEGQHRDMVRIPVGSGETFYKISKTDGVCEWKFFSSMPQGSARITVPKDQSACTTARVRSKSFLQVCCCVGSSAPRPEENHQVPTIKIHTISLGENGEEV
Outline: (§1)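 Radioligand binding at α1 adrenergic receptors using [3H]prazosin in a standard binding assay.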

Glutamate NMDA receptor = experiment: N-methyl-D-aspartate glutamate receptor antagonistic activity in cell culture(CC)model; type: functional
Outline: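 Functional NMDA antagonism in rat hippocampal cell cultures. Read-out is protection of the cultured neurons against toxicity from extracellularly applied glutamate (the glutamate-induced hippocampal neurodegeneration model).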

[2] = system: Alpha-1 adrenergic receptor versus NMDA receptor; experiment: (§2) Therapeutic index is the ratio of IC50 value for Alpha-1 adrenergic receptor to that for NMDA.; conditions: read-out: TI
Outline: (§3)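 Selectivity index calculated as α1 adrenergic potency ([3H]prazosin binding) divided by activity in the rat hippocampal culture glutamate-neurotoxicity model.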

[3] = molecular target: T1, Adrenergic receptor alpha-1; experiment: Compound was tested for the binding affinity against Alpha-1 adrenergic receptor; type: protein assay; outline: as §1
[4] = as §2; outline: as §3
[5] = molecular target: T2, 5-hydroxytryptamine receptor 1A (Mus musculus, UniProt Q64264); experiment: Compound was tested for the binding affinity against 5-hydroxytryptamine 1A receptor by using [3H]DPAT as radioligand
T2 sequence (Q64264 whole entry): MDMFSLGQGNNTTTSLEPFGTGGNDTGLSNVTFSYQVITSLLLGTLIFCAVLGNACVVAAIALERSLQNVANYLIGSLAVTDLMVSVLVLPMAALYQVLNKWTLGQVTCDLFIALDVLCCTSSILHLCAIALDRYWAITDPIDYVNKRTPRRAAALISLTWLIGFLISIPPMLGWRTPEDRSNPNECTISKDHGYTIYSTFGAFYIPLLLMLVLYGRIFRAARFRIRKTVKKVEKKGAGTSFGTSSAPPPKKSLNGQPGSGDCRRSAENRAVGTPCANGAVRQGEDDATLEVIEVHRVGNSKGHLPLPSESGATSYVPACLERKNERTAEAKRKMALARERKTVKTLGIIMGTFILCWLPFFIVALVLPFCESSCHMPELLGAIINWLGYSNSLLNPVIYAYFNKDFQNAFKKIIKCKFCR

[6] = molecular target: 5-hydroxytryptamine receptor 2A (Bos taurus, UniProt Q75Z89); experiment: Compound was tested for the binding affinity against 5-hydroxytryptamine 2 receptor by using [3H]ketanserin as radioligand
Chain of 5-hydroxytryptamine receptor 2A (Q75Z89 whole entry): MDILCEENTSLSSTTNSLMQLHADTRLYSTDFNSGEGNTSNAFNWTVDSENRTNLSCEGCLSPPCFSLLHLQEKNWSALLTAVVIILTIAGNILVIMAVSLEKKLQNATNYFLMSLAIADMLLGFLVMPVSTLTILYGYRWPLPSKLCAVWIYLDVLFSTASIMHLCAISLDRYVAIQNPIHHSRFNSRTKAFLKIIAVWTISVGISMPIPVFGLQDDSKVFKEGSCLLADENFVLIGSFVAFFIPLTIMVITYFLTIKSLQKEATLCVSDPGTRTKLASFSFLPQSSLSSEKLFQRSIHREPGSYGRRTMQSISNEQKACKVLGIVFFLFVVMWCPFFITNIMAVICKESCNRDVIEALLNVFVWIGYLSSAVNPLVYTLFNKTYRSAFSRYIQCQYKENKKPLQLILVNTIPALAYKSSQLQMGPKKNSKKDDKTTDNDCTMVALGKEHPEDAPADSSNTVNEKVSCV

D(1A) dopamine receptor = D(1A) dopamine receptor (Mus musculus, UniProt Q61616); experiment: Compound was tested for the binding affinity against dopamine receptor D1 by using [3H]-SCH- 23390 as radioligand
Chain of D(1A) dopamine receptor (Q61616 whole entry): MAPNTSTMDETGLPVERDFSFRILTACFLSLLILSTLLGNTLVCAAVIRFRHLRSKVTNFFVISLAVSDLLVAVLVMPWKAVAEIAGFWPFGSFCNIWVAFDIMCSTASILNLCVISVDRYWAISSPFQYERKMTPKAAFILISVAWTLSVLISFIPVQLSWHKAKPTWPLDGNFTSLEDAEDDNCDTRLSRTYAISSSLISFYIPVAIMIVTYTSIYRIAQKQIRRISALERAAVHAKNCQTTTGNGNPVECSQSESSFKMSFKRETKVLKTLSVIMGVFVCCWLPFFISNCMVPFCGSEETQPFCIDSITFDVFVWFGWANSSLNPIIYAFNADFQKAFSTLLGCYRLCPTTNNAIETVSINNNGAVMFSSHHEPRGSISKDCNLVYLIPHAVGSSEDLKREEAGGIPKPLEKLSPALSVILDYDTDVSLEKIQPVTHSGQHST

D(2) dopamine receptor = D(2) dopamine receptor (Homo sapiens, UniProt P14416); experiment: Compound was tested for the binding affinity against dopamine receptor D2 by using [3H]spiperone as radioligand
Chain of D(2) dopamine receptor (P14416 whole entry): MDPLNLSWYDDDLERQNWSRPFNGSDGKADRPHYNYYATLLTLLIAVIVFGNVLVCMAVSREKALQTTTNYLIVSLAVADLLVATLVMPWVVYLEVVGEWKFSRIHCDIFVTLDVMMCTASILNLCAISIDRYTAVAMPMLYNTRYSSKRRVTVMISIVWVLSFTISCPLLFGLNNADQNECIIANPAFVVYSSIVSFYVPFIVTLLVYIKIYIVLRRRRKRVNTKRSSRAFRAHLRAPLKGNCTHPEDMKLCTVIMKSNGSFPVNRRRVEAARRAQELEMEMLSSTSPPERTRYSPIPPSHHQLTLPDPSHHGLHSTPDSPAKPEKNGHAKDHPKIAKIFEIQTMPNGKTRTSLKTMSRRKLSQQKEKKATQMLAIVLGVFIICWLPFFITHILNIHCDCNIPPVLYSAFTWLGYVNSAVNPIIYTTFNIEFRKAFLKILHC

Histamine H1 receptor = Histamine H1 receptor (Homo sapiens, UniProt P35367); experiment: Compound was tested for the binding affinity against histamine H1 receptor by using [3H]mepyramine as radioligand
Chain of Histamine H1 receptor (P35367 whole entry): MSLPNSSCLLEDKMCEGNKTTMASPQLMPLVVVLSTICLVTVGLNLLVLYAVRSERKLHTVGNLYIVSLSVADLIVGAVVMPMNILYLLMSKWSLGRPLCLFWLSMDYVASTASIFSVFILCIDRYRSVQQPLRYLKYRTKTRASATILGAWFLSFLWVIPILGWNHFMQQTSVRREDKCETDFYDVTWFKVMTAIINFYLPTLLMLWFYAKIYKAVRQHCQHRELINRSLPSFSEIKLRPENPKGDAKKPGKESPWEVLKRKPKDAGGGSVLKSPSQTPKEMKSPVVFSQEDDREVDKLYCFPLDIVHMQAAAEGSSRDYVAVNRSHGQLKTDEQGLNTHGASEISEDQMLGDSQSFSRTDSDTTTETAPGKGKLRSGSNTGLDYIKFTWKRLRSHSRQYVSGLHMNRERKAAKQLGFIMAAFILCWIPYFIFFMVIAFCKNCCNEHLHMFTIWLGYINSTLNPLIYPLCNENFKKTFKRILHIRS

[7] = molecular target: Muscarinic acetylcholine receptor M3 (Rattus norvegicus, UniProt P08483); experiment: Compound was tested for the binding affinity against muscarinic acetylcholine receptorby using [3H]QNB as radioligand
Chain of Muscarinic acetylcholine receptor M3 (P08483 whole entry): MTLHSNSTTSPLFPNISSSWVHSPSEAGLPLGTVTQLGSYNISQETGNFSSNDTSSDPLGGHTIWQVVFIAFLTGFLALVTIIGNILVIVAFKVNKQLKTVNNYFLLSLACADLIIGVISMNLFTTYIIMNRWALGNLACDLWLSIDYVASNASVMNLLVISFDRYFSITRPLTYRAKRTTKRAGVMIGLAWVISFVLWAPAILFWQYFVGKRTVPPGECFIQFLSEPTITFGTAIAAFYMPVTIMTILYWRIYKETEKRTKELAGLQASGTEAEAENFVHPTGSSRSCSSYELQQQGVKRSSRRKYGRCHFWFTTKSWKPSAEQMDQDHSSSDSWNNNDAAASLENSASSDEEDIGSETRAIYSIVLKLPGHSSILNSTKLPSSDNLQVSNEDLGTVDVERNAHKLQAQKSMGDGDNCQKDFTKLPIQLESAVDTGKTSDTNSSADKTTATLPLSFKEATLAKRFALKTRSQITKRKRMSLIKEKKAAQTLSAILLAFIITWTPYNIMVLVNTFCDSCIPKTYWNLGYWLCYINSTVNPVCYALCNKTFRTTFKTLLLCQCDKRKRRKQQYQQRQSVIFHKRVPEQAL

Mu-type opioid receptor = Mu-type opioid receptor (Homo sapiens, UniProt P35372); experiment: Compound was tested for the binding affinity against opioid receptor mu by using [3H]naloxone as radioligand
Chain of Mu-type opioid receptor (P35372 whole entry): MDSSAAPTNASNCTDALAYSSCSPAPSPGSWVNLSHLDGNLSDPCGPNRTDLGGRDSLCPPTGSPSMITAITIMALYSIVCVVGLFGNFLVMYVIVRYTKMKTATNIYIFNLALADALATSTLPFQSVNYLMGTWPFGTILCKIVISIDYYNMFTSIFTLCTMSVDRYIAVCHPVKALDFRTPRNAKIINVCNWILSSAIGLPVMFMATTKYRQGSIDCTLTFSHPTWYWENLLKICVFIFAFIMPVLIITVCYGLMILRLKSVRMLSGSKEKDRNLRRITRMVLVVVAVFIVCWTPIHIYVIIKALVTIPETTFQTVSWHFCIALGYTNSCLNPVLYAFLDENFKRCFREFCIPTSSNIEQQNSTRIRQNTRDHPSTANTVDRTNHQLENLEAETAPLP

| SMILES | IC50 [1] [nM] | IC50 (Glutamate NMDA receptor) [µM] | selectivity ratio [2] | other results |
| --- | --- | --- | --- | --- |
| C[C@@H]([C@@H](O)c1ccc(O)cc1)N1CCN(C(=O)c2ccccc2)CC1 | > 10000 | > 10 |  |  |
| C[C@@H]([C@H](O)c1ccccc1)N1CCC(Cc2ccccc2)CC1 | 573 |  | 0.28 |  |
| CC(CO)N1CCC(Cc2ccccc2)CC1 (stereo not given) | > 10000 | > 10 |  |  |
| CCCC1CCN([C@@H](C)[C@@H](O)c2ccc(O)cc2)CC1 | 2867 | 6.3 | 0.61 |  |
| C[C@@H]([C@H](O)c1ccc(F)cc1)N1CCC(Cc2ccccc2)CC1 | 220 |  | 0.94 |  |
| OC(CN1CCC(Cc2ccccc2)CC1)c1ccccc1 (stereo not given) | 2133 | 5 | 0.43 |  |
| CC(Cc1ccc(O)cc1)N1CCC(Cc2ccccc2)CC1 (stereo not given) | 130 | 0.153 | 0.85 |  |
| c1ccc(CCN2CCC(Cc3ccccc3)CC2)cc1 | 347 | 0.29 | 1.19 |  |
| C[C@@H]([C@@H](O)c1ccc(O)cc1)N1CCN(Cc2ccccc2)CC1 |  | 10 |  | IC50 [3]: 4633 nM |
| C[C@@H]([C@H](O)c1ccc(O)cc1)N1CCCCC1 | > 10000 | > 10 |  |  |
| C[C@@H]([C@@H](O)c1ccccc1)N1CCC(Cc2ccccc2)CC1 | 3400 | 3.7 | 0.92 |  |
| C[C@@H]([C@@H](O)c1ccc(O)cc1)N1CCCCC1 | > 10000 | > 10 |  |  |
| C[C@@H]([C@@H](O)c1ccc(F)cc1)N1CCC(Cc2ccccc2)CC1 | 2566 | 0.1 | 25.6 |  |
| C[C@@H]([C@@H](O)c1ccc(O)cc1)N1CCC(Cc2ccccc2)CC1 (stereo in doubt; 2) [(S)-IFENPRODIL] |  |  |  | IC50 [3]: 843 nM |
| C[C@@H]([C@@H](O)c1ccc(O)cc1)N1CCC(Cc2ccccc2)CC1 (stereo in doubt; 18) [(S)-IFENPRODIL] | 2306 |  |  | TI [4]: 48 |
| C[C@@H]([C@@H](O)c1ccc(O)cc1)N1CCC(Cc2ccccc2)CC1 (stereo in doubt; 19) [(S)-IFENPRODIL] | 629 |  |  |  |
| C[C@@H]([C@H](O)c1ccc(O)cc1)N1CCC(Cc2ccccc2)CC1 [(R,S)-IFENPRODIL] | 135 |  |  |  |
| CC(C(O)c1ccc(O)cc1)N1CCC(Cc2ccccc2)CC1 (stereo not given) [IFENPRODIL] |  |  |  | IC50 [5]: 238 nM; IC50 [6]: 610 nM; IC50 [3]: 100 nM; IC50 (D(1A) dopamine receptor): > 1000 nM; IC50 (D(2) dopamine receptor): > 1000 nM; IC50 (Histamine H1 receptor): 1000 nM; IC50 [7]: > 1000 nM; IC50 (Mu-type opioid receptor): > 1000 nM |
